Results reported in the RNAGym collection of RNA variant scans (doi:10.1002/anie.201605470).

B1: Osa-1-4 twister ribozyme (parent)
chain: CCGCCUAACACUGCCAAUGCCGGUCCCAAGCCCGGAUAAAAGUGGAGGGGGCGG

Variants of: B1
Assay: self-cleavage, relative activity (ratio to wild type); higher = more cleavage; co-transcriptional
Outline: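 A DNA template was synthesised for a 54-nucleotide twister ribozyme from Oryza sativa, with 97 % wild-type base and 1 % of each other base at each of the 48 positions downstream of the cleavage site. The ribozyme cleaved itself co-transcriptionally during 2 h of in vitro transcription at 37 °C. Reverse transcription with a template-switching oligonucleotide, PCR amplification and deep sequencing followed, and cleavage status came from reads with or without upstream sequence. Relative activity is the fraction cleaved normalised to wild type.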

Variant	self-cleavage
CCGCCUCACACUGCCAAUGCCGGUCCCAAGCCCGGCUAAAAGUGGAGGGGGCGG [A36C A7C]	0.05
CCGCCUUACACUGCCAAUGCCGGUCCCAAGCCCGGCUAAAAGUGGAGGGGGCGG [A36C A7U]	0.05
CCGCCUAACACUGCCAAUGCCGGUCCCAAGCCCGGCUACAAGUGGAGGGGGCGG [A36C A39C]	0.15
CCGCCUAACACUGCCAAUGCCGGUCCCAAGCCCGGCUAGAAGUGGAGGGGGCGG [A36C A39G]	0.2
CCGCCUAACACUGCCAAUGCCGGUCCCAAGCCCGGCUAUAAGUGGAGGGGGCGG [A36C A39U]	0.15
CCGCCUAACACUGCCAAUGCCGGUCACAAGCCCGGCUAAAAGUGGAGGGGGCGG [A36C C26A]	0.03
CCGCCUAACACUGCCAAUGCCGGUCGCAAGCCCGGCUAAAAGUGGAGGGGGCGG [A36C C26G]	0.06
CCGCCUAACACUGCCAAUGCCGGUCUCAAGCCCGGCUAAAAGUGGAGGGGGCGG [A36C C26U]	0.12
CCGCCUAACACUGCCAAUGCCGGUGCCAAGCCCGGCUAAAAGUGGAGGGGGCGG [A36C C25G]	0.04
CCGCCUAACACUGCCAAUGCCGGUACCAAGCCCGGCUAAAAGUGGAGGGGGCGG [A36C C25A]	0.06
CCGCCUAACACUGCCAAUGCCGGUUCCAAGCCCGGCUAAAAGUGGAGGGGGCGG [A36C C25U]	0.1
CCGCCUAACACUGCCAAAGCCGGUCCCAAGCCCGUAUAAAAGUGGAGGGGGCGG [G35U U18A]	0.8
CCGCCUAACACUGCCAACGCCGGUCCCAAGCCCGUAUAAAAGUGGAGGGGGCGG [G35U U18C]	0.5
CCGCCUAACACUGCCAAGGCCGGUCCCAAGCCCGUAUAAAAGUGGAGGGGGCGG [G35U U18G]	0.77
CCGCCUAACACUGCCAAUGCCGGUCCCAAGCCCGUAUAAAAGCGGAGGGGGCGG [G35U U43C]	0.21
CCGCCUAACACUGCCAAUGCCGGUCCCAAGCCCGUAUAAAAGAGGAGGGGGCGG [G35U U43A]	0.44
CCGCCUAACACUGCCAAUGCCGGUCCCAAGCCCGUAUAAAAGGGGAGGGGGCGG [G35U U43G]	0.12
CCGCCUAACACUGCCAAUGCCGGUCCCAAGCCCGUAUAAAAGUGCAGGGGGCGG [G35U G45C]	0.06
CCGCCUAACACUGCCAAUGCCGGUCCCAAGCCCGUAUAAAAGUGAAGGGGGCGG [G35U G45A]	0.19
CCGCCUAACACUGCCAAUGCCGGUCCCAAGCCCGUAUAAAAGUGUAGGGGGCGG [G35U G45U]	0.09
CCGCCUAACACUGCCAAUGCCGGUCCCAAGCCCGUAGAAAAGUGGAGGGGGCGG [G35U U37G]	0.89
CCGCCUAACACUGCCAAUGCCGGUCCCAAGCCCGUACAAAAGUGGAGGGGGCGG [G35U U37C]	0.94
CCGCCUAACACUGCCAAUGCCGGUCCCAAGCCCGUAAAAAAGUGGAGGGGGCGG [G35U U37A]	0.92
CCGCCUAACACUGCCAAUGCCGGUCCCAAGCCCGUAUAAAAAUGGAGGGGGCGG [G35U G42A]	0.35
CCGCCUAACACUGCCAAUGCCGGUCCCAAGCCCGUAUAAAACUGGAGGGGGCGG [G35U G42C]	0.11

Variant	self-cleavage
CCGCCUAACACUGCCAAUGCCGGUCCCAAGCCCGUAUAAAAUUGGAGGGGGCGG [G35U G42U]	0.08
CCGCCUAACACUGCCAAUGCCGGUCCCAAGCCCGUAUAAAAGUGGAGGGGGCGA [G35U G54A]	0.8
CCGCCUAACACUGCCAAUGCCGGUCCCAAGCCCGUAUAAAAGUGGAGGGGGCGC [G35U G54C]	0.77
CCGCCUAACACUGCCAAUGCCGGUCCCAAGCCCGUAUAAAAGUGGAGGGGGCGU [G35U G54U]	0.8
CCGCCUAACACUGCCAAUGCCGGUCCCAAGCCCGCAGAAAAGUGGAGGGGGCGG [G35C U37G]	0.9
CCGCCUAACACUGCCAAUGCCGGUCCCAAGCCCGCACAAAAGUGGAGGGGGCGG [G35C U37C]	0.94
CCGCCUAACACUGACAAUGCCGGUCCCAAGCCCGGCUAAAAGUGGAGGGGGCGG [A36C C14A]	0.06
CCGCCUAACACUGUCAAUGCCGGUCCCAAGCCCGGCUAAAAGUGGAGGGGGCGG [A36C C14U]	0.09
CCGCCUAACACUGGCAAUGCCGGUCCCAAGCCCGGCUAAAAGUGGAGGGGGCGG [A36C C14G]	0.06
CCGCCUAACACUGCCAAUGCCGGUCCCAAGCCCGUAUAAAAGUGGAGCGGGCGG [G35U G48C]	0.07
CCGCCUAACACUGCCAAUGCCGGUCCCAAGCCCGUAUAAAAGUGGAGAGGGCGG [G35U G48A]	0.09
CCGCCUAACACUGCCAAUGCCGGUCCCAAGCCCGUAUAAAAGUGGAGUGGGCGG [G35U G48U]	0.08
CCGCCUAACACUGCCAAUGCCGGUCCCAAGCCCGGCUAAGAGUGGAGGGGGCGG [A36C A40G]	0.12
CCGCCUAACACUGCCAAUGCCGGUCCCAAGCCCGGCUAACAGUGGAGGGGGCGG [A36C A40C]	0.05
CCGCCUAACACUGCCAAUGCCGGUCCCAAGCCCGGCUAAUAGUGGAGGGGGCGG [A36C A40U]	0.13
CCGCCUAACAUUGCCAAUGCCGGUCCCAAGCCCGGCUAAAAGUGGAGGGGGCGG [A36C C11U]	0.26
CCGCCUAACAGUGCCAAUGCCGGUCCCAAGCCCGGCUAAAAGUGGAGGGGGCGG [A36C C11G]	0.08
CCGCCUAACAAUGCCAAUGCCGGUCCCAAGCCCGGCUAAAAGUGGAGGGGGCGG [A36C C11A]	0.11
CCGCCUAACACUGCGAAUGCCGGUCCCAAGCCCGGCUAAAAGUGGAGGGGGCGG [A36C C15G]	0.25
CCGCCUAACACUGCUAAUGCCGGUCCCAAGCCCGGCUAAAAGUGGAGGGGGCGG [A36C C15U]	0.12
CCGCCUAACACUGCAAAUGCCGGUCCCAAGCCCGGCUAAAAGUGGAGGGGGCGG [A36C C15A]	0.24
CCGCCUAGCACUGCCAAUGCCGGUCCCAAGCCCGGCUAAAAGUGGAGGGGGCGG [A36C A8G]	0.14
CCGCCUAUCACUGCCAAUGCCGGUCCCAAGCCCGGCUAAAAGUGGAGGGGGCGG [A36C A8U]	0.09
CCGCCUACCACUGCCAAUGCCGGUCCCAAGCCCGGCUAAAAGUGGAGGGGGCGG [A36C A8C]	0.06
